Shown are actives, neighbours in structure and some others; about 4% of the full set was active somewhere.
MPTP block: blocks calcium-induced mitochondrial swelling; isolated mouse mitochondria, Ca2+ swelling absorbance, 30 min; inhibition, % at 10 µM; 360,000 tested, 1.4% active;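 active = inhibition of 50% or more, scaled per plate between neutral and stimulator controls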;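 note: 0% = DMSO wells given calcium and 100% = 1 mM EGTA wells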
GPR7 antagonist: blocks human GPR7 receptor signaling | 290,000 tested, 1.1% active | GPR7-expressing cells, fluorescence antagonist assay | P48145 | inhibition, % at 4.4 µM; in the data active = inhibition above about 16%, passing the limit was not always enough;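 note: cells stimulated with the agonist NPW; 0% = agonist with vehicle and 100% = vehicle without agonist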
TAAR1 antagonist: antagonists of human TAAR1; Q96RJ0; AID 624466; inhibition, % at 3 µM; 360,000 tested, 1.5% active; CHO RD-HGA16 TAAR1, Fluo-8 calcium fluorescence, antagonist;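 active = inhibition above a per-plate cutoff, the mean inhibition of test compounds on that plate plus 3 SD, cut at about 49% in these data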;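 note: 0% = DMSO plus EC80 beta-PEA response and 100% = DMSO alone without agonist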
Target sequence (Q96RJ0 whole entry, looked up): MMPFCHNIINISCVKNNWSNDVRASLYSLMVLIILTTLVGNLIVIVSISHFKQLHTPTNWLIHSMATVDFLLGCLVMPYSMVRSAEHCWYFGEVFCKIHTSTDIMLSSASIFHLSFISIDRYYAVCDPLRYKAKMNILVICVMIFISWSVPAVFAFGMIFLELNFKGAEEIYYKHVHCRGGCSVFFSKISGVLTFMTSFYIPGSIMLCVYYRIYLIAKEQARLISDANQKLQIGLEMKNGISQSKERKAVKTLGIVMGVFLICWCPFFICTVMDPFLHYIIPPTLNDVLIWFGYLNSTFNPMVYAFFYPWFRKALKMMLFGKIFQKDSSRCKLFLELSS
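Test system: hTAAR1-expressing CHO RD-HGA16 cells, Gα16-coupled; Probe or stimulus: EC80 β-phenethylamine stimulus; Compound dosing: single nominal final test compound concentration of 3 µM; Timing: 140 s kinetic read after compound, 140 s after agonist; Signal: Fluo-8 calcium-sensitive fluorescence; Measure: % inhibition of agonist calcium response; Controls: DMSO and EC80 PEA controls.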
DAGLB inhibitor: blocks human DAGLB lipase activity; Q8NCG7; HEK293T DAGLB membrane lysate, EnzChek fluorogenic substrate; inhibition, % at 5.17 µM; 340,000 tested, 0.059% active; in the data active = inhibition above about 34%;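 note: 0% = enzyme with vehicle and 100% = wells lacking enzyme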
TAAR1 ag: human TAAR1 agonism; Q96RJ0; CHO RD-HGA16 TAAR1, Fluo-8 calcium fluorescence; vehicle wells 0%, saturating PEA agonist 100%; activation, % at 3 µM; 360,000 tested, 0.99% active;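 active = activation above the mean activation of all test compounds in the run plus 3 SD, cut at about 38% in these data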
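Test system: RD-HGA16 (CHO) cells co-expressing Gα16 and hTAAR1; dosing: one-point dosing at 3 µM (nominal); timing: 17-24 h seeding, 75 min 37 °C dye, 30 min RT; signal: kinetic Fluo-8 calcium fluorescence; read-out basis: % activation relative to PEA EC100 response; controls: DMSO and PEA EC100; replicates: n 1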
MPTP counter: Rhodamine 123 counter-screen of mitochondrial pore hits. isolated mitochondria, membrane potential, Rhodamine 123 fluorescence. shares compounds with MPTP block. 5,000 tested, 78% active. inhibition, % at 10 µM; in the data active = inhibition above about 22%;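 note: 0% = DMSO vehicle and 100% = positive control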
MPTP swell DR: MPTP inhibition, dose response swelling confirmation. shares compounds with MPTP block. isolated mitochondria swelling, absorbance. IC50, µM. 780 tested, 58% active; in the data active = IC50 below about 20 µM
MPTP counter DR: active in counter-screen for permeability transition pore inhibitors. shares compounds with MPTP block. isolated mitochondria counterscreen, fluorescence read-out. IC50, µM. 780 tested, 49% active; in the data active = IC50 below about 80 µM
* = called active by the depositor; i = inactive; · = no result given.

SMILES	MPTP block	GPR7 antagonist	TAAR1 antagonist	DAGLB inhibitor	TAAR1 ag	MPTP counter	others
Cc1ccc(NC(=S)Nc2ccc(OC(F)F)c(Cl)c2)cc1F	98.4*	-5.0	12.3	-3.2	12.1	87.1*
CCN(CC)S(=O)(=O)c1ccc(Cl)c(C(=O)Nc2ccc(Cl)cc2[N+](=O)[O-])c1	91.0*	-10.9	34.4	-3.7	2.6	91.7*
O=C(N[C@H]1CC[C@H](CCNS(=O)(=O)c2ccc(Cl)cc2)O[C@@H]1CO)c1cccc(F)c1	-1.6	·	7.0	·	1.6	·
CCC(C)NS(=O)(=O)c1ccc(S(=O)(=O)N2CC=C(c3ccc(F)cc3)CC2)cc1 (stereo unspecified)	65.5*	-1.1	27.3	-4.6	6.0	55.7*
C[C@@H]1CN([C@@H](C)CO)C(=O)c2ccccc2-c2ccccc2CO[C@@H]1CN(C)Cc1ccc(Cl)c(Cl)c1	·	·	-3.6	·	6.0	·
Cc1ccc(S(=O)(=O)NN=C2CCCc3ccccc32)cc1	3.3	·	-23.9	-7.4	11.4	·
CCc1nc2ccc(C(=O)NCc3ccccc3OC)cn2c1N(CC)Cc1cccc(Br)c1	0.6	·	-14.1	·	5.2	·
CCc1cccc(NC(=O)Nc2ccc3c(c2)OCO3)c1	59.3*	-9.2	5.3	-1.8	3.1	76.2*
CSc1nsc(SC)c1-c1ccc(Cl)cc1	0.8	·	-18.2	-8.6	-0.9	·
CC(=O)Nc1cccc(-c2ccnc3c2CC(C)(C(=O)NCc2ccncc2)O3)c1 (stereo unspecified)	-1.8	·	-10.0	·	0.1	·
Cc1ccc(OCC(=O)N2CCN(c3nnc(-c4ccc(C)cc4)c4ccccc34)CC2)cc1	83.8*	-5.3	14.1	-3.3	5.8	21.6*
O=C(NNC(=O)c1cccc(S(=O)(=O)N2CCc3ccccc32)c1)c1ccccc1	100.4*	-21.7	15.2	3.0	2.2	83.3*
C#CCNC(=O)C[C@H]1C[C@@]2(C(=O)OC)C(=C[C@H](C(C)(C)C)O[C@@H]2C)N(CCc2ccc(OC)c(OC)c2)C1=O	·	·	-11.4	·	2.3	·
c1ccc(Sc2cccc3ccccc23)c(CNC2=NCCN2)c1	100.6*	15.5	-7.4	-0.4	5.7	29.3*
O=C1NC(=S)S/C1=C\c1ccc(SCc2ccco2)o1	13.0	-2.3	·	9.3	·	·
Cc1ccc(C)c(CC(=O)N2CCCC(c3cc(C(=O)NCc4cccnc4)no3)C2)c1 (stereo unspecified)	-1.2	·	-7.3	·	0.9	·
COC(=O)c1ccc2nc(-c3ccc(Cl)cc3)c(Cc3ccccc3)n2c1	·	·	-2.1	·	0.0	·
C=CCN=C1NC(c2cccc(F)c2)C(C(=O)OC)=C(C)N1Cc1ccccc1C(F)(F)F (stereo unspecified)	·	·	13.5	·	5.5	·
COC(=O)C1=C(C)N(Cc2ccc(Cl)cc2)C(=S)NC1c1ccccc1 (stereo unspecified)	·	·	30.2	·	-1.4	·
Cc1ccc(C(=O)Cc2ccccc2)c(O)c1	0.9	·	-20.2	-5.1	4.5	·
COc1ccc2cc1Oc1ccc(cc1)C[C@H]1c3c(cc(OC)c4c3Oc3c(ccc5c3[C@H](C2)N(C)CC5)O4)CCN1C	90.5*	·	·	-2.4	·	-17.9
Cc1ccc(S(=O)(=O)N2CCC(=O)N(CCOCc3ccc(C(F)(F)F)cc3)CC2)cc1	77.5*	-5.8	5.5	-2.2	8.8	99.0*
COc1ccc(-c2cc3c(=O)n(CC(=O)NCCCN4CCC(Cc5ccccc5)CC4)ncn3n2)cc1	85.3*	23.3	-1.3	-1.8	4.2	18.0
COC(=O)c1scc(C#N)c1N/N=C(\C#N)S(=O)(=O)c1ccc(Cl)cc1	66.8*	-12.4	2.6	·	5.5	83.6*
CCOC(=O)c1ccc(NC(=S)Nc2ccc3[nH]c(=O)[nH]c3c2)cc1	74.4*	-4.8	-23.8	1.0	1.9	58.6*
SMILES	MPTP block	GPR7 antagonist	TAAR1 antagonist	DAGLB inhibitor	TAAR1 ag	MPTP counter	others
Cc1cc2c(NC(=O)Nc3ccc(C(F)(F)F)cc3)cccc2nn1	85.8*	-13.2	-22.8	-0.4	18.9	85.1*
COc1ccc(N=C2SCC(c3ccc(C)cc3)=NN2CCO)cc1	4.8	16.9	14.8	-1.8	1.1	·
COC(=O)c1ccc(NC(=S)NC2CCCCC2C)cc1 (stereo unspecified)	97.8*	-7.1	-5.8	-1.2	12.1	94.4*
CC(=O)c1ccc(N2CCN(S(=O)(=O)c3ccc4c(c3)CC(C)N4C(=O)C3CC3)CC2)cc1 (stereo unspecified)	96.9*	-0.9	10.2	-2.2	0.9	107.9*
Cc1cc(C)c(-c2csc(Cc3nc(-c4cc5ccccc5oc4=O)cs3)n2)cc1C	53.1*	-10.8	-13.7	-14.2	1.4	9.7	MPTP swell DR=6.29*;MPTP counter DR=7.84*
S=C1NC2(CCCCCC2)NN1c1ccccc1	·	·	-7.3	·	1.6	·
